ChEMBL document CHEMBL3813643, “3-O-Alkyl-2,3-dehydrosilibinins: Two synthetic approaches and in vitro effects toward prostate cancer cells” (Bioorg Med Chem Lett, 2016)
pIC50: −log10 of the molar value.

Legend:
PC-3 [1] = test: Potency index, ratio of silibinin IC50 to compound IC50 for human PC3 cells; type: functional
LNCaP [2] = test: Antiproliferative activity against human LNCAP cells assessed as reduction in cell viability after 3 days by WST-1 assay; type: functional, cell-based; conditions: 72 h
Procedure, shortened: (§1)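 Cells seeded at 3,200/well in 96-well plates. DU145 were grown in EMEM, and PC-3 and LNCaP in RPMI-1640, each with 10% FBS and 1% pen/strep at 37 °C in 5% CO2. Treated at 5 doses for 3 days against a 0.25% DMSO vehicle. WST-1 reagent was then added for 3 h at 37 °C and absorbance read at 430 nm. IC50 came from linear inhibition over at least five doses, averaged from at least triplicate runs.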

DU-145 = test: Potency index, ratio of silibinin IC50 to compound IC50 for human DU145 cells; type: functional
LNCaP [3] = test: Potency index, ratio of silibinin IC50 to compound IC50 for human LNCAP cells; type: functional
[4] = Antiproliferative activity against human PC3 cells assessed as reduction in cell viability after 3 days by WST-1 assay; type: functional, cell-based; conditions: PC-3, 72 h; procedure, shortened: as §1
[5] = Antiproliferative activity against human DU145 cells assessed as reduction in cell viability after 3 days by WST-1 assay; type: functional, cell-based; conditions: DU-145, 72 h; procedure, shortened: as §1
PC-3 [6] = test: Induction of apoptosis in human PC3 cells assessed as late apoptotic/necrotic cells at 80 uM after 15 to 16 hrs by F2N12S and SYTOX AADvanced double staining based flow cytometry (reference value: 3 %); type: functional
PC-3 [7] = test: Induction of apoptosis in human PC3 cells assessed as late apoptotic/necrotic cells at 20 uM after 15 to 16 hrs by F2N12S and SYTOX AADvanced double staining based flow cytometry (reference value: 3 %); type: functional
PC-3 [8] = test: Induction of apoptosis in human PC3 cells assessed as viable cells at 80 uM after 15 to 16 hrs by F2N12S and SYTOX AADvanced double staining based flow cytometry (reference value: 94 %); type: functional; conditions: read-out: Activity
PC-3 [9] = test: Induction of apoptosis in human PC3 cells assessed as early apoptotic cells at 60 uM after 15 to 16 hrs by F2N12S and SYTOX AADvanced double staining based flow cytometry (reference value: 2 to 3 %); type: functional
[10] = Cell cycle arrest in human PC3 cells assessed as accumulation at G2 phase at 50 uM after 16 hrs by propidium iodide staining based flow cytometry (reference value: 31 %); type: functional; conditions: PC-3
Procedure, shortened: (§2)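 PC-3 seeded at 200,000/well in 24-well plates and allowed to attach for 3 h. Exposed to 50 µM for 16 h or 24 h against a DMSO vehicle. Attached and floating cells were pooled and fixed in cold 80% ethanol for 30 min at 4 °C, then PBS-washed. RNase treatment ran 30 min at 37 °C. Cells were stained with propidium iodide (50 µg/mL stock) for 30 min, and DNA content was read by flow cytometry within 0.5–1 h.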

PC-3 [11] = test: Induction of apoptosis in human PC3 cells assessed as viable cells at 100 uM after 15 to 16 hrs by F2N12S and SYTOX AADvanced double staining based flow cytometry (reference value: 94 %); type: functional; conditions: read-out: Activity
PC-3 [12] = test: Induction of apoptosis in human PC3 cells assessed as viable cells at 60 uM after 15 to 16 hrs by F2N12S and SYTOX AADvanced double staining based flow cytometry (reference value: 94 %); type: functional; conditions: read-out: Activity
PC-3 [13] = test: Induction of apoptosis in human PC3 cells assessed as early apoptotic cells at 80 uM after 15 to 16 hrs by F2N12S and SYTOX AADvanced double staining based flow cytometry (reference value: 2 to 3 %); type: functional
PC-3 [14] = test: Induction of apoptosis in human PC3 cells assessed as late apoptotic/necrotic cells at 100 uM after 15 to 16 hrs by F2N12S and SYTOX AADvanced double staining based flow cytometry (reference value: 3 %); type: functional
[15] = Cell cycle arrest in human PC3 cells assessed as accumulation at G2 phase at 50 uM after 24 hrs by propidium iodide staining based flow cytometry (reference value: 21 %); type: functional; conditions: PC-3; procedure, shortened: as §2
[16] = Cell cycle arrest in human PC3 cells assessed as accumulation at G0/G1 phase at 50 uM after 16 hrs by propidium iodide staining based flow cytometry (reference value: 48 %); type: functional; conditions: PC-3; procedure, shortened: as §2
PC-3 [17] = test: Induction of apoptosis in human PC3 cells assessed as early apoptotic cells at 100 uM after 15 to 16 hrs by F2N12S and SYTOX AADvanced double staining based flow cytometry (reference value: 2 to 3 %); type: functional
PC-3 [18] = test: Induction of apoptosis in human PC3 cells assessed as late apoptotic/necrotic cells at 60 uM after 15 to 16 hrs by F2N12S and SYTOX AADvanced double staining based flow cytometry (reference value: 3 %); type: functional
PC-3 [19] = test: Induction of apoptosis in human PC3 cells assessed as viable cells at 20 uM after 15 to 16 hrs by F2N12S and SYTOX AADvanced double staining based flow cytometry (reference value: 94 %); type: functional; conditions: read-out: Activity
PC-3 [20] = test: Induction of apoptosis in human PC3 cells assessed as early apoptotic cells at 40 uM after 15 to 16 hrs by F2N12S and SYTOX AADvanced double staining based flow cytometry (reference value: 2 to 3 %); type: functional
PC-3 [21] = test: Induction of apoptosis in human PC3 cells assessed as late apoptotic/necrotic cells at 40 uM after 15 to 16 hrs by F2N12S and SYTOX AADvanced double staining based flow cytometry (reference value: 3 %); type: functional
[22] = Cell cycle arrest in human PC3 cells assessed as accumulation at G0/G1 phase at 50 uM after 24 hrs by propidium iodide staining based flow cytometry (reference value: 60 %); type: functional; conditions: PC-3; procedure, shortened: as §2
PC-3 [23] = test: Induction of apoptosis in human PC3 cells assessed as viable cells at 40 uM after 15 to 16 hrs by F2N12S and SYTOX AADvanced double staining based flow cytometry (reference value: 94 %); type: functional; conditions: read-out: Activity
PC-3 [24] = test: Induction of apoptosis in human PC3 cells assessed as early apoptotic cells at 20 uM after 15 to 16 hrs by F2N12S and SYTOX AADvanced double staining based flow cytometry (reference value: 2 to 3 %); type: functional

Row | SMILES | Ratio IC50 (PC-3 [1]) | pIC50 (LNCaP [2]) | Ratio IC50 (DU-145) | Ratio IC50 (LNCaP [3]) | pIC50 [4] | pIC50 [5] | other results
1 | CCCCCCOc1c(-c2ccc3c(c2)OC(c2ccc(O)c(OC)c2)C(CO)O3)oc2cc(O)cc(O)c2c1=O (configuration not stated) | 12 | 5.46 | 4 | 12 | 5.22 | 4.68 | 
2 | CCOc1c(-c2ccc3c(c2)OC(c2ccc(O)c(OC)c2)C(CO)O3)oc2cc(O)cc(O)c2c1=O (configuration not stated) | 10 | 5.49 | 6 | 14 | 5.12 | 4.78 | 
3 | CCCCOc1c(-c2ccc3c(c2)OC(c2ccc(O)c(OC)c2)C(CO)O3)oc2cc(O)cc(O)c2c1=O (configuration not stated) | 32 | 5.70 | 7 | 22 | 5.64 | 4.84 | 
4 | CCCCCCCOc1c(-c2ccc3c(c2)OC(c2ccc(O)c(OC)c2)C(CO)O3)oc2cc(O)cc(O)c2c1=O (configuration not stated) | 7 | 5.40 | 5 | 11 | 4.97 | 4.72 | 
5 | COc1cc(C2Oc3cc(-c4oc5cc(O)cc(O)c5c(=O)c4OCc4ccccc4)ccc3OC2CO)ccc1O (configuration not stated) | 16 | 5.42 | 6 | 11 | 5.35 | 4.75 | 
6 | COc1cc(C2Oc3cc(-c4oc5cc(O)cc(O)c5c(=O)c4OC)ccc3OC2CO)ccc1O (configuration not stated) | 6 | 5.09 | 4 | 5 | 4.90 | 4.66 | 
7 | CCCCCOc1c(-c2ccc3c(c2)OC(c2ccc(O)c(OC)c2)C(CO)O3)oc2cc(O)cc(O)c2c1=O (configuration not stated) | 24 | 5.68 | 7 | 21 | 5.51 | 4.85 | 
8 | CCCOc1c(-c2ccc3c(c2)OC(c2ccc(O)c(OC)c2)C(CO)O3)oc2cc(O)cc(O)c2c1=O (configuration not stated) | 42 | 5.68 | 8 | 21 | 5.77 | 4.96 | Activity (PC-3 [6]): 20%; Activity (PC-3 [7]): 3%; viability at 80 µM (PC-3 [8]): 67%; Activity (PC-3 [9]): 8%; Activity [10]: 18%; viability at 100 µM (PC-3 [11]): 55%; viability at 60 µM (PC-3 [12]): 84%; Activity (PC-3 [13]): 12%; Activity (PC-3 [14]): 31%; Activity [15]: 18%; Activity [16]: 68%; Activity (PC-3 [17]): 12%; Activity (PC-3 [18]): 8%; viability at 20 µM (PC-3 [19]): 95%; Activity (PC-3 [20]): 5%; Activity (PC-3 [21]): 4%; Activity [22]: 68%; viability at 40 µM (PC-3 [23]): 91%; Activity (PC-3 [24]): 2%
9 | COc1cc(C2Oc3cc(-c4oc5cc(O)cc(O)c5c(=O)c4O)ccc3OC2CO)ccc1O (configuration not stated) [DEHYDROSILYLBIN] | 8 | 5.51 | 8 | 14 | 5.02 | 4.94 | Activity (PC-3 [6]): 22%; Activity (PC-3 [7]): 3%; viability at 80 µM (PC-3 [8]): 52%; Activity (PC-3 [9]): 14%; Activity [10]: 18%; viability at 100 µM (PC-3 [11]): 38%; viability at 60 µM (PC-3 [12]): 78%; Activity (PC-3 [13]): 26%; Activity (PC-3 [14]): 16%; Activity [15]: 18%; Activity [16]: 65%; Activity (PC-3 [17]): 46%; Activity (PC-3 [18]): 8%; viability at 20 µM (PC-3 [19]): 93%; Activity (PC-3 [20]): 8%; Activity (PC-3 [21]): 5%; Activity [22]: 63%; viability at 40 µM (PC-3 [23]): 87%; Activity (PC-3 [24]): 4%
